# STAT1 activator: activators of IFN-gamma induced STAT1 signaling | NIH 3T3 STAT1-luciferase reporter, luminescence; 100% = IFN-gamma alone, no compound | activation (% of control), % at 5.5 µM | 200,000 tested, 2.6% active;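 active means activation above the screen-wide mean activation plus 3 SD, cut at about 130% in these data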;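 further: raw ratio to IFN-gamma control signal so 100% means no change and 0% no light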
# STAT1 blocker: reduces IFN-gamma driven STAT1 reporter signal; inhibition, % at 5.5 µM; AID 920; 200,000 tested, 0.35% active; NIH 3T3 STAT1-luciferase reporter, luminescence;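 active means inhibition above a set limit, the mean inhibition across all tested compounds plus 3 SD, cut at about 34% in these data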;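 further: 0% = IFN-gamma with DMSO and 100% = IFN-gamma with 300 µM nifuroxazide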
# NF-kB neuron act: compounds increasing NF-kB expression in human neuronal cells | fold change at 12.5 µM | NF-kB reporter expression; active compounds read high | AID 1239 | 190,000 tested, 1.6% active; in the data active means fold change above about 3.3
# STAT3 activator: increases IL-6 driven STAT3 reporter signal | U3A cells, IL-6 STAT3-luciferase reporter, luminescence; 100% = signal with IL-6 EC80 alone | activation (% of control), % at 5.6 µM | 190,000 tested, 0.91% active | AID 871;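 active means activation above the screen-wide mean of compound activation plus 3 SD, cut at about 130% in these data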;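 further: 0% = background luminescence of wells with medium and substrate only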
#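 Test system: human U3A cells carrying STAT3-luciferase construct; control set: IL-6-only wells as 100% reference; timing: compound pre-incubation 1 h before IL-6, then 6 h stimulation at 37 °C; also added: IL-6 stimulus at 33 ng/mL final; evaluation: % activation versus median of IL-6-stimulated wells; detection: reporter luminescence signal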
# STAT3 inh: STAT3 signaling inhibition; U3A cells, IL-6 STAT3-luciferase reporter, luminescence; host cell line lacks STAT1; inhibition, % at 5.5 µM; 190,000 tested, 0.89% active; AID 862;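 active means inhibition above the mean inhibition across all screened compounds plus 3 SD, cut at about 44% in these data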;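 further: 0% = DMSO only wells and 100% = 100 µM nifuroxazide control wells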
# APP 5'UTR act: activates APP 5'UTR luciferase reporter. AID 1276. 190,000 tested, 1% active. activation, % at 2 µM. SH-SY5Y APP 5'UTR luciferase reporter, luminescence; zero percent = DMSO vehicle wells;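 active means activation above a set limit, based on mean plus 3 SD of controls, cut at about 140% in these data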
# The depositor's hits bear a star; . = no result given. Shown are actives, neighbours in structure and some others; about 4.9% of the full set was active somewhere.
SMILES,STAT1 activator,STAT1 blocker,NF-kB neuron act,STAT3 activator,STAT3 inh,APP 5'UTR act
Cc1cccnc1NC(=O)Nc1ccc(F)cc1,136*,-39,2,99,4,-2
CCOC(=O)COc1ccccc1/C=C\[N+](=O)[O-],123,-26,0.7,102,-3,-38
Oc1oc(-c2ccccc2)nc1C=Nc1ccccc1,132*,-35,2.5,87,18,47
COc1cc(SC)ccc1C(=O)Nc1ccon1,120,-22,2.1,89,18,48
CC(=O)Nc1ccc(Nc2cc(-c3ccccc3)nc3ncnn23)cc1,103,-5,0.87,86,18,18
Oc1ccccc1-c1nc(N2CCCC2)c2ccccc2n1,99,1,0.94,93,6,1
O=C(O)CCC(=O)Nc1ccccc1C(=O)NCCc1ccccc1,135*,-40,1.8,111,-17,27
Cc1ccc(NC(=O)/C(C#N)=C(\N)C(Cl)(Cl)Cl)nc1,118,-22,6.4*,82,23,34
O=C(N/N=C1\CCc2ccccc21)c1ccncc1,130*,-34,1.3,105,-6,55
COc1ccc(CC(=O)Nc2ccc(-c3noc(COc4ccccc4C)n3)cc2)cc1,95,4,1,91,15,-4
Cn1c(CC2C(=O)Nc3ccc(Br)cc32)nc2ccccc2c1=O (configuration not stated),87,14,0.67,133*,-36,-17
COc1ccc(SCC(=O)c2cc(C)c(OC(=S)N(C)C)c(C)c2)cc1,106,-7,1,88,14,.
COc1ccccc1C(=O)OCCNC(=O)Cn1cnc2c1c(=O)n(C)c(=O)n2C,99,0,1.3,98,10,1
Cc1cc(NC(=O)NC(=O)c2cccc(OC(F)(F)C(F)F)c2)n[nH]1,132*,-35,1.7,121,-23,55
Cc1ccc(-c2c(C)sc(=NC(=O)c3ccco3)n2C)cc1,129*,-32,3,76,31,67
COc1ccc2nc(SCC(N)=O)[nH]c2c1,102,-2,1.1,100,5,-6
CC(=O)N1C(C)(C)CC(=NOS(=O)(=O)c2ccccc2)CC1(C)C,102,-5,1.1,108,-3,-4
COc1ccccc1-c1c(C#N)c(N)nc2c1CCc1ccccc1-2,79,23,1.6,90,12,3
CCCC(=O)Nc1nc2ccc(OCC)cc2s1,150*,-55,4.3*,101,4,95
CC(=O)Nc1ccc(Sc2ncnc3scc(-c4ccccc4)c23)cc1,100,1,0.87,107,-5,7
Cc1ccc(C(=O)Nc2nc(=O)n(C(=O)c3ccccc3Cl)s2)cc1,141*,-44,1.2,122,-19,25
COc1ccc(OC)c(S(=O)(=O)Nc2cc(C(=O)O)ccc2N2CC3CC(C2)c2cccc(=O)n2C3)c1 (configuration not stated),105,-6,1.3,99,4,16
CC1(C)CC(=O)C(C=NCc2ccc3c(c2)OCO3)=C(O)C1,99,1,1.4,116,-18,-6
O=c1cc(/N=C/c2coc3c(ccc4ccccc43)c2=O)[nH]c(=S)[nH]1,96,5,1.3,99,4,-10
CCOC(=O)N1CCN(C(=O)c2noc(C(C)C)c2[N+](=O)[O-])CC1,86,15,1.4,93,8,19
SMILES,STAT1 activator,STAT1 blocker,NF-kB neuron act,STAT3 activator,STAT3 inh,APP 5'UTR act
CCCNc1ncnc2nc[nH]c12,107,-7,1.2,95,6,13
Clc1ccc(/C=N/Nc2ccccn2)cc1,135*,-35,2.5,83,25,31
COc1ccc(C(=O)c2ccc(N3CCN(C(=O)c4ccc(F)cc4)CC3)c(F)c2)cc1Br,101,-1,0.75,88,18,6
CC(=O)c1cccc(NC(=S)NC(=O)C(C)C)c1,105,-6,1.1,100,1,-2
Cc1ccc(OCC(=O)Nc2ccc(N(C)C)cc2)cc1,91,9,1,100,5,12
CC/C(=N\NC(=O)c1c[nH]c2ccccc12)c1cccs1,136*,-41,2.1,115,-12,96
